This is an account of results in ChEMBL document CHEMBL1124046, “2-Methyl-1,3-dioxaazaspiro[4.5]decanes as novel muscarinic cholinergic agonists” (J Med Chem, 1988).

For test [1], the target named is T1, Muscarinic acetylcholine receptor (Rattus norvegicus) (UniProt P08482+P08483+P08485+P08911+P10980). In words: Apparent binding affinity at Muscarinic acetylcholine receptor by displacing [3H]oxotremorine-M in rat cortex. The test is classed as tissue-based. In short, it runs like this: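 Membranes from male Sprague-Dawley rat (250-300 g) cortex in 20 mM HEPES buffer pH 7.4; displacement of 3.0 nM [3H]oxotremorine-M, 40 min at 30 °C, ended by filtration onto polyethylenimine-presoaked GF/C filters. Triplicates, at least four concentrations per curve; apparent affinity constant corrected for radioligand occupancy, in µM, geometric mean of n experiments.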

Test [2] addresses T1, Muscarinic acetylcholine receptor (Rattus norvegicus). The conditions noted are these: Cortex.
Test [3] in a line: Ratio of NMS/oxo-M apparent binding affinities (Kapp). The essentials:
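Two rat cortical membrane binding assays, each in triplicate with at least four concentrations, Kapp corrected for radioligand occupancy. [3H]N-methylscopolamine (0.1 nM) run in 20 mM HEPES Krebs' buffer pH 7.4, 60 min at 30 °C. [3H]oxotremorine-M (3.0 nM) run in 20 mM HEPES pH 7.4, 40 min at 30 °C. Ratio taken as NMS Kapp over oxo-M Kapp.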

Test [4] deals with T1, Muscarinic acetylcholine receptor (Rattus norvegicus). In words: Percent inhibition of [3H]N-methylscopolamine (NMS) binding to Muscarinic acetylcholine receptor in rat cortex at a concentration of >100 uM. In short, it runs like this: (§1)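 Rat cortical membranes (male Sprague-Dawley, 250-300 g). Test compound at a single stated concentration; percent inhibition of specific binding is reported. [3H]-N-methylscopolamine (0.1 nM) in 20 mM HEPES Krebs' buffer pH 7.4, 60 min at 30 °C; [3H]oxotremorine-M (3.0 nM) in 20 mM HEPES buffer pH 7.4, 40 min at 30 °C. Ended by filtration.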

For test [5] the target is unchanged. Description: Percent inhibition of [3H]oxotremorine-M binding to Muscarinic acetylcholine receptor in rat cortex at a concentration of >10 uM. In short, it runs like this: as §1
The target is the same in test [6]. Description: Apparent binding affinity at Muscarinic acetylcholine receptor, by displacing [3H]N-methylscopolamine (NMS) in rat cortex at a concentration of >100 uM. The test is classed as tissue-based. The essentials: (§2)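 Membranes from cortex of male Sprague-Dawley rats (250-300 g). Displacement curves with 0.1 nM [3H]-N-methylscopolamine in 20 mM HEPES Krebs' buffer pH 7.4, 60 min at 30 °C; or with 3.0 nM [3H]oxotremorine-M in 20 mM HEPES buffer pH 7.4, 40 min at 30 °C. Filtration read-out. Triplicates, at least four concentrations. Kapp corrected for radioligand occupancy; geometric mean of n experiments.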

Test [7] shares this target. In words: Apparent binding affinity at Muscarinic acetylcholine receptor by displacing [3H]oxotremorine-M in rat cortex at a concentration of >10 uM. The test is classed as tissue-based. In short, it runs like this: as §2
The target is the same in test [8]. The settings on record: Cortex. This is another data set of the same source.
The target is the same in test [9]. The conditions noted are these: Cortex. This is another data set of the same source.
Test [10] has the same target. The conditions noted are these: Cortex. This is another data set of the same source.
For test [11] the target is unchanged. The settings on record: Cortex. The source holds these as a separate data set.

Regarding `CCC1OCC2(CCN(C)CC2)O1` (stereo not drawn), the K app is 0.22 µM in test [1] and 5.3 µM in test [2]. In addition, in test [3], the Ratio worked out at 24.
With `CC1OCC2(CCCN(C)C2)O1` (stereo in doubt; 4a), the figures for the inhibition in test [4] and in test [5] were 24% and 4%, respectively.
For the compound `C[C@H]1OCC2(CN3CCC2CC3)O1` (stereo partly drawn), the K app in test [1] was 0.035 µM; in [2], 4.9 µM. Besides, the Ratio in [3] was 140.
Consider `CC1OCC2(CCCNC2)O1` (stereo not drawn), for which the inhibition – broadly, the share of the control response that was lost under treatment – in [6] was determined as 20%; in [4], 29%; in test [7], 13%; in test [5] it was 25%.
Turning to `CCN1C(=O)CC2(CCN(C)CC2)C1=O`, the K app in test [1] was 0.04 µM; in test [8], 5 µM. Also, the Ratio in test [3] is 130.
Take `CC1OCC2(CCCN(C)C2)O1` (stereo in doubt; 4b): the results for the inhibition in [4] and in [5] were 19% and 10%, respectively.
In the case of `C[N+](C)(C)CCOC(N)=O`, the K app in [2] is 24 µM; in [9] it was 0.0058 µM. In addition, the Ratio in test [3] stood at 4100.
Consider `CC1OCC2(CCNCC2)O1` (stereo not drawn), for which the K app in test [10] came out at 43 µM; in test [11], 0.092 µM. Moreover, in test [3], the Ratio was 470.
